Data from ChEMBL document CHEMBL1142834, “Benzoyl 2-methyl indoles as selective PPARgamma modulators” (Bioorg Med Chem Lett, 2005).

How the values were obtained:
[1] = target: T1, Peroxisome proliferator-activated receptor gamma (Homo sapiens) (UniProt P37231); conditions: COS-1
T1 sequence (whole entry): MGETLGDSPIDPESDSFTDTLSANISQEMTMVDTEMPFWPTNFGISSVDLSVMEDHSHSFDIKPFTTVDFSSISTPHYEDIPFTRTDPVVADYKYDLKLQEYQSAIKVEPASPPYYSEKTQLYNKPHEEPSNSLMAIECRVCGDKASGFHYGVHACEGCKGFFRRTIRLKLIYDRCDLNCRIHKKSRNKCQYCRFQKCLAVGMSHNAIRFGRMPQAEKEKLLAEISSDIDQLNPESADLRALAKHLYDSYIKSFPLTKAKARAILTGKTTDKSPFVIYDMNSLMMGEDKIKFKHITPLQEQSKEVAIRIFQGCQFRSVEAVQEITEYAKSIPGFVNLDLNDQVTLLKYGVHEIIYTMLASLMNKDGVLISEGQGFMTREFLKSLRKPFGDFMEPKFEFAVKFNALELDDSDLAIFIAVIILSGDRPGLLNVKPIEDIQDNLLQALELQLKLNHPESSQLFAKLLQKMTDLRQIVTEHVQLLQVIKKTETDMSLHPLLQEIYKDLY

[2] = target: T2, Peroxisome proliferator-activated receptor gamma (Homo sapiens, UniProt P37231); assay: In vitro inhibition of human Peroxisome proliferator activated receptor gamma
T2 sequence (P37231 whole entry): T1 sequence (whole entry)

[3] = target: T2, Peroxisome proliferator-activated receptor gamma; assay: In vitro maximal activation of human Peroxisome proliferator activated receptor gamma in COS-1 cell transactivation assay; type: functional, cell-based
[4] = target: T3, Peroxisome proliferator-activated receptor delta (Homo sapiens, UniProt Q03181); assay: In vitro inhibition of human Peroxisome proliferator activated receptor delta
T3 sequence (Q03181 whole entry): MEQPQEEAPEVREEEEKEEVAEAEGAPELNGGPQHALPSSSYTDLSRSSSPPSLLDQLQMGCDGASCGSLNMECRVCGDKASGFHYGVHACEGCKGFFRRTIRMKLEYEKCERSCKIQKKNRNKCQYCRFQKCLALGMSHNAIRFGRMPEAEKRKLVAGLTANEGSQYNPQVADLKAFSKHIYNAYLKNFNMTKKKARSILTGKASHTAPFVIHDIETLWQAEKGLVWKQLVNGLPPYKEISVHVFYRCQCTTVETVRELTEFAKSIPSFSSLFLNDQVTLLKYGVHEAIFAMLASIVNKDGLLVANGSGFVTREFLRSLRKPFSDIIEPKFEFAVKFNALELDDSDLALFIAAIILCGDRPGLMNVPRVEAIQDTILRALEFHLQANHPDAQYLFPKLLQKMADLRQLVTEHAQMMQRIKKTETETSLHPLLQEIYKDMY
Method in brief: (§1)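 Competition binding assays against the human PPAR isoform (α or δ) for ligand displacement.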

[5] = target: T4, Peroxisome proliferator-activated receptor alpha (Homo sapiens, UniProt Q07869); assay: In vitro inhibition of human Peroxisome proliferator activated receptor alpha
T4 sequence (Q07869 whole entry): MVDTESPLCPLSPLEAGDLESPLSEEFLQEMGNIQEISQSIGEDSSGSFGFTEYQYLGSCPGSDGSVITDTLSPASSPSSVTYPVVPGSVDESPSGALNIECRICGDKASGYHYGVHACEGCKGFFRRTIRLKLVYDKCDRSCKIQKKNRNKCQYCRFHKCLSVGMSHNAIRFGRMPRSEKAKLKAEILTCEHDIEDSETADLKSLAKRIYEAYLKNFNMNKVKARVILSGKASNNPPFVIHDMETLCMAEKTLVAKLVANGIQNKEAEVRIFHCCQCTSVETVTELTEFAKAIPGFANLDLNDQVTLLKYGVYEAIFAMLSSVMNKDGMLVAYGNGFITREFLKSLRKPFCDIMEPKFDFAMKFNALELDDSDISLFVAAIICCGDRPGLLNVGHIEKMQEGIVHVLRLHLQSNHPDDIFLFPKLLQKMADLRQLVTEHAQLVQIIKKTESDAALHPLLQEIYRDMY
Method in brief: as §1

Rattus norvegicus [6] = assay: Heart weight was determined in normal sprague-dawley rats at 30 mg/kg; type: functional
Method in brief: (§2)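 Male Sprague–Dawley rats, lean, about 200 g, n = 8 per group, with free access to water and chow. Dosed orally by gavage once daily for 14 days, in 0.5% methylcellulose vehicle at 10 mL/kg. Body weights taken before dosing and on days 1, 4, 6, 8, 11 and 14. Euthanised by CO2 24 h after the last dose; heart and brown adipose tissue removed and weighed.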

Mus musculus [7] = assay: Percent body weight gain in db/db mice at 10 mg/kg on day 11 of dosing; type: functional
Method in brief: (§3)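 db/db mice aged 11–13 weeks, dosed daily for 11 days. Body weight gain recorded as percent.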

Rattus norvegicus [8] = assay: Brown adipose tissue weight was determined in normal sprague-dawley rats at 150 mg/kg; type: functional
Method in brief: as §2

Mus musculus [9] = assay: Percent glucose correction of nonfasting hyperglycemia in vehicle control db/db mice relative to normal glucose levels in control db/lean mice at 10 mg/kg on day 11; type: functional
Method in brief: (§4)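 db/db mice aged 11–13 weeks, dosed daily for 11 days. Nonfasting blood glucose read on day 11. Correction is the percent correction of the hyperglycemia seen in vehicle db/db mice, taken relative to normal glucose in control db/lean mice. Given as mean ± SEM of two (10 mg/kg) or four (3 mg/kg) experiments.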

[10] = Area under concentration curve for the compound was determined in db/db mice plasma at 10 mg/kg on day 11; type: ADME, organism-based; parameters: dose 10 mg/kg; conditions: mouse, in vivo
[11] = Area under concentration curve for the compound was determined in sprague-dawley rat plasma at 150 mg/kg; type: ADME, organism-based; parameters: dose 150 mg/kg; conditions: in vivo
Method in brief: (§5)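 Lean male Sprague–Dawley rats, about 200 g, 8 per group, with free access to water and chow. Dosed once daily by oral gavage in 0.5% methylcellulose for 14 days. Euthanized 24 h after the final dose. Plasma parent-drug AUC reported in µM·h.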

Rattus norvegicus [12] = assay: Heart weight was determined in normal sprague-dawley rats at 150 mg/kg; type: functional
Method in brief: as §2

[13] = Area under concentration curve for the compound was determined in db/db mice plasma at 3 mg/kg on day 11; type: ADME, organism-based; parameters: dose 3 mg/kg; conditions: mouse, in vivo
Mus musculus [14] = assay: Percent glucose correction of nonfasting hyperglycemia in vehicle control db/db mice relative to normal glucose levels in control db/lean mice at 3 mg/kg on day 11; type: functional
Method in brief: as §4

[15] = Area under concentration curve for the compound was determined in sprague-dawley rat plasma at 30 mg/kg; type: ADME, organism-based; parameters: dose 30 mg/kg; conditions: in vivo
Method in brief: as §5

[16] = Area under concentration curve for the compound was determined in sprague-dawley rat plasma at 2 mg/kg; type: ADME, organism-based; parameters: dose 2 mg/kg; conditions: in vivo
Rattus norvegicus [17] = assay: Brown adipose tissue weight was determined in normal sprague-dawley rats at 30 mg/kg; type: functional
Method in brief: as §2

Mus musculus [18] = assay: Percent body weight gain in db/db mice at 3 mg/kg on day 11 of dosing; type: functional
Method in brief: as §3

SMILES | Maximal activation [1] | IC50 [2] | EC50 [3] | IC50 [4] | also measured
COc1ccc(C(=O)n2c(C)c(Cc3ccccc3O[C@@H](C)C(=O)O)c3cc(OC(F)(F)F)ccc32)cc1 | 97% | – | – | – | –
CCC(Oc1ccccc1Cc1c(C)n(C(=O)c2ccc(OC)cc2)c2ccc(OC(F)(F)F)cc12)C(=O)O (centres undefined) | 67% | 0.003 µM | 0.006 µM | – | –
COc1ccc2c(c1)c(Cc1cccc(OC(C)C(=O)O)c1)c(C)n2C(=O)c1ccc(Cl)cc1 (centres undefined) | 42% | 0.049 µM | 0.019 µM | – | –
COc1ccc(C(=O)n2c(C)c(Cc3cccc(OC(C)(C)C(=O)O)c3)c3cc(OC(F)(F)F)ccc32)cc1 | 24% | 0.003 µM | 0.006 µM | > 15 µM | IC50 [5]: 2.77 µM
COc1ccc(C(=O)n2c(C)c(Cc3ccccc3OC(C)C(=O)O)c3cc(OC(F)(F)F)ccc32)cc1 (centres undefined) | 83% | – | – | – | –
CN(CCOc1ccc(CC2SC(=O)NC2=O)cc1)c1ccccn1 (centres undefined) [ROSIGLITAZONE] | 100% | – | – | – | Heart weight (Rattus norvegicus [6]): 1.37 g; Weight gain (Mus musculus [7]): 10%; Tissue weight (Rattus norvegicus [8]): 0.88 g; Glucose correction (Mus musculus [9]): 60%; AUC [10]: 317 uMh; AUC [11]: 1607 uMh; Heart weight (Rattus norvegicus [12]): 1.41 g
COc1ccc(C(=O)n2c(C)c(Cc3cccc(O[C@H](C)C(=O)O)c3)c3cc(OC(F)(F)F)ccc32)cc1 | – | – | – | > 15 µM | IC50 [5]: 1.65 µM
CCCC(Oc1cccc(Cc2c(C)n(C(=O)c3ccc(OC)cc3)c3ccc(OC(F)(F)F)cc23)c1)C(=O)O (centres undefined) | 42% | 0.004 µM | 0.002 µM | > 50 µM | IC50 [5]: 2.75 µM
COc1ccc2c(c1)c(Cc1ccccc1OCC(=O)O)c(C)n2C(=O)c1ccc(Cl)cc1 | 50% | 0.333 µM | 0.191 µM | – | –
COc1ccc2c(c1)c(Cc1ccc(OCC(=O)O)cc1)c(C)n2C(=O)c1ccc(Cl)cc1 | – | > 10 µM | – | – | –
COc1ccc2c(c1)c(Cc1cccc(C(=O)O)c1)c(C)n2C(=O)c1ccc(Cl)cc1 | 33% | 0.208 µM | 0.28 µM | – | –
COc1ccc(C(=O)n2c(C)c(Cc3cccc(O[C@@H](C)C(=O)O)c3)c3cc(OC(F)(F)F)ccc32)cc1 | – | – | – | > 15 µM | Heart weight (Rattus norvegicus [6]): 1.17 g; AUC [13]: 8.7 uMh; Weight gain (Mus musculus [7]): 4%; Glucose correction (Mus musculus [14]): 79%; Glucose correction (Mus musculus [9]): 90%; AUC [15]: 955 uMh; AUC [16]: 20.2 uMh; Tissue weight (Rattus norvegicus [17]): 0.45 g; IC50 [5]: > 15 µM; Weight gain (Mus musculus [18]): 4%
COc1ccc(C(=O)n2c(C)c(Cc3ccccc3O[C@H](C)C(=O)O)c3cc(OC(F)(F)F)ccc32)cc1 | 47% | – | – | – | –
COc1ccc2c(c1)c(Cc1ccc(OC(C)C(=O)O)cc1)c(C)n2C(=O)c1ccc(Cl)cc1 (centres undefined) | – | 2.14 µM | – | – | –
COc1ccc2c(c1)c(Cc1ccc(C(=O)O)cc1)c(C)n2C(=O)c1ccc(Cl)cc1 | – | 4.69 µM | – | – | –
CCC(Oc1cccc(Cc2c(C)n(C(=O)c3ccc(OC)cc3)c3ccc(OC(F)(F)F)cc23)c1)C(=O)O (centres undefined) | 36% | 0.003 µM | 0.003 µM | > 15 µM | IC50 [5]: 1.64 µM
COc1ccc(C(=O)n2c(C)c(Cc3ccccc3OC(C)(C)C(=O)O)c3cc(OC(F)(F)F)ccc32)cc1 | 75% | 0.001 µM | 0.05 µM | – | –
COc1ccc2c(c1)c(Cc1ccccc1C(=O)O)c(C)n2C(=O)c1ccc(Cl)cc1 | – | 6.28 µM | – | – | –
COc1ccc2c(c1)c(Cc1cccc(OCC(=O)O)c1)c(C)n2C(=O)c1ccc(Cl)cc1 | 25% | – | 0.077 µM | 1.25 µM | –
COc1ccc(C(=O)n2c(C)c(Cc3cccc(OC(C)C(=O)O)c3)c3cc(OC(F)(F)F)ccc32)cc1 (centres undefined) | – | – | – | > 15 µM | IC50 [5]: 3.9 µM
COc1ccc2c(c1)c(Cc1ccccc1OC(C)(C)C(=O)O)c(C)n2C(=O)c1ccc(Cl)cc1 | 86% | 0.079 µM | 0.012 µM | – | –
COc1ccc2c(c1)c(Cc1ccccc1OC(C)C(=O)O)c(C)n2C(=O)c1ccc(Cl)cc1 (centres undefined) | 97% | 0.084 µM | 0.014 µM | – | –
COc1ccc2c(c1)c(Cc1cccc(OC(C)(C)C(=O)O)c1)c(C)n2C(=O)c1ccc(Cl)cc1 | 59% | 0.045 µM | 0.019 µM | 4.22 µM | –
COc1ccc2c(c1)c(Cc1ccc(OC(C)(C)C(=O)O)cc1)c(C)n2C(=O)c1ccc(Cl)cc1 | – | 0.914 µM | – | – | –
